In ChEMBL document CHEMBL4680236, “Design, synthesis and structure-activity relationships of novel 15-membered macrolides: Quinolone/quinoline-containing sidechains tethered to the C-6 position of azithromycin acylides” (Eur J Med Chem, 2020):
Values after ≈ are worked out from the molar mass of the structure shown.

Assays:
Assay type in all cases: functional
Streptococcus pneumoniae [1] = assay: Antibacterial activity against Erythromycin-susceptible Streptococcus pneumoniae ATCC 49619 assessed as reduction in microbial growth
Streptococcus pneumoniae [2] = assay: Bactericidal activity against Erythromycin-susceptible Streptococcus pneumoniae ATCC 49619
Summary of the method: (§1)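 Bacteria were exposed to 1- to 8-fold MIC of the sample, then transferred to fresh medium without antibacterial. After further incubation, colonies were counted. MBC was taken as the lowest concentration giving a >3 log10 reduction in colony number.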

Streptococcus pneumoniae [3] = assay: Ratio of MBC to MIC against Erythromycin-susceptible Streptococcus pneumoniae ATCC 49619
Streptococcus pneumoniae [4] = assay: Antibacterial activity against penicillin-susceptible Streptococcus pneumoniae PU09 harboring mef gene assessed as reduction in microbial growth
Streptococcus pneumoniae [5] = assay: Bactericidal activity against penicillin-susceptible Streptococcus pneumoniae PU09 harboring mef gene
Summary of the method: (§2)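 Bacteria were exposed to 1- to 8-fold their MIC of test sample, then transferred to fresh culture medium without antibacterial compound and incubated for the required time. Colonies were then counted. MBC is the lowest concentration giving a reduction in colony number of >3 Log₁₀.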

Streptococcus pneumoniae [6] = assay: Ratio of MBC to MIC against penicillin-susceptible Streptococcus pneumoniae PU09
Streptococcus pneumoniae [7] = assay: Antibacterial activity against MLSB-resistant Streptococcus pneumoniae 07P390 harboring ermB gene assessed as reduction in microbial growth
Streptococcus pneumoniae [8] = assay: Bactericidal activity against MLSB-resistant Streptococcus pneumoniae 07P390 harboring ermB gene assessed as reduction in microbial growth; summary of the method: as §2
Streptococcus pneumoniae [9] = assay: Ratio of MBC to MIC against MLSB-resistant Streptococcus pneumoniae 07P390 harboring ermB
Staphylococcus aureus [10] = assay: Antibacterial activity against MLSB/methicillin/ciprofloxacin-resistant Staphylococcus aureus PU32 harboring ermA gene assessed as reduction in microbial growth
Staphylococcus aureus [11] = assay: Bactericidal activity against MLSB/methicillin/ciprofloxacin-resistant Staphylococcus aureus PU32 harboring ermA gene; summary of the method: as §2
Staphylococcus aureus [12] = assay: Ratio of MBC to MIC against MLSB/methicillin/ciprofloxacin-resistant Staphylococcus aureus PU32 harboring ermA gene
Staphylococcus aureus [13] = assay: Antibacterial activity against MLSB/methicillin-resistant Staphylococcus aureus 15B196 assessed as reduction in microbial growth
Haemophilus influenzae [14] = assay: Antibacterial activity against azithromycin-susceptible Haemophilus influenzae ATCC 49247 assessed as reduction in microbial growth
Haemophilus influenzae [15] = assay: Bactericidal activity against azithromycin-susceptible Haemophilus influenzae ATCC 49247; summary of the method: as §1
Haemophilus influenzae [16] = assay: Ratio of MBC to MIC against azithromycin-susceptible Haemophilus influenzae ATCC 49247
Staphylococcus aureus [17] = assay: Bactericidal activity against MLSB/methicillin-resistant Staphylococcus aureus 15B196; summary of the method: as §2
Streptococcus pyogenes [18] = assay: Antibacterial activity against MLSB-resistant Streptococcus pyogenes 12-206 harboring ermA gene assessed as reduction in microbial growth
Streptococcus pyogenes [19] = assay: Bactericidal activity against MLSB-resistant Streptococcus pyogenes 12-206 harboring ermA gene; summary of the method: as §2
Streptococcus pyogenes [20] = assay: Ratio of MBC to MIC against MLSB-resistant Streptococcus pyogenes 12-206 harboring ermA gene

| Structure (SMILES) | MIC (Streptococcus pneumoniae [1]) | MBC (Streptococcus pneumoniae [2]) | Ratio (Streptococcus pneumoniae [3]) | MIC (Streptococcus pneumoniae [4]) | MBC (Streptococcus pneumoniae [5]) | Ratio (Streptococcus pneumoniae [6]) | MIC (Streptococcus pneumoniae [7]) | MBC (Streptococcus pneumoniae [8]) | Ratio (Streptococcus pneumoniae [9]) | MIC (Staphylococcus aureus [10]) | MBC (Staphylococcus aureus [11]) | Ratio (Staphylococcus aureus [12]) | MIC (Staphylococcus aureus [13]) | MIC (Haemophilus influenzae [14]) | MBC (Haemophilus influenzae [15]) | Ratio (Haemophilus influenzae [16]) | MBC (Staphylococcus aureus [17]) | MIC (Streptococcus pyogenes [18]) | MBC (Streptococcus pyogenes [19]) | Ratio (Streptococcus pyogenes [20]) |
| --- | --- | --- | --- | --- | --- | --- | --- | --- | --- | --- | --- | --- | --- | --- | --- | --- | --- | --- | --- | --- |
| CC[C@H]1OC(=O)[C@H](C)[C@@H](OC(=O)Cc2ccccn2)[C@H](C)[C@@H](O[C@@H]2O[C@H](C)C[C@H](N(C)C)[C@H]2O)[C@](C)(OC(=O)CCNCCNc2cc3c(=O)c(C(=O)O)cn(C4CC4)c3cc2Cl)C[C@@H](C)CN(C)[C@H](C)[C@@H](O)[C@]1(C)O | 0.25 µg/mL | 0.25 µg/mL (≈ 0.23 µM) | 1 | 4 µg/mL | 4 µg/mL (≈ 3.68 µM) | 1 | 1 µg/mL | > 8 µg/mL | >8 | 8 µg/mL | > 64 µg/mL | >8 | > 256 µg/mL | 16 µg/mL | 32 µg/mL (≈ 29.5 µM) | 2 | – | – | – | – |
| CC[C@H]1OC(=O)[C@H](C)[C@@H](OC(=O)Cc2ccccn2)[C@H](C)[C@@H](O[C@@H]2O[C@H](C)C[C@H](N(C)C)[C@H]2O)[C@](C)(OC(=O)CCNC/C=C/c2cnc3ccccc3c2)C[C@@H](C)CN(C)[C@H](C)[C@@H](O)[C@]1(C)O | 0.125 µg/mL | 0.25 µg/mL (≈ 0.264 µM) | 2 | 2 µg/mL | 2 µg/mL (≈ 2.11 µM) | 1 | 1 µg/mL | > 8 µg/mL | >8 | 2 µg/mL | > 16 µg/mL | >8 | > 256 µg/mL | 8 µg/mL | 16 µg/mL (≈ 16.9 µM) | 2 | – | – | – | – |
| CC[C@H]1OC(=O)[C@H](C)[C@@H](OC(=O)Cc2ccccn2)[C@H](C)[C@@H](O[C@@H]2O[C@H](C)C[C@H](N(C)C)[C@H]2O)[C@](C)(OC(=O)CCNCCCc2cnc3ccccc3c2)C[C@@H](C)CN(C)[C@H](C)[C@@H](O)[C@]1(C)O | 0.062 µg/mL | 0.062 µg/mL (≈ 0.0652 µM) | 1 | 2 µg/mL | 4 µg/mL (≈ 4.21 µM) | 2 | 2 µg/mL | 16 µg/mL | 8 | 4 µg/mL | 32 µg/mL (≈ 33.7 µM) | 8 | > 256 µg/mL | 16 µg/mL | 16 µg/mL (≈ 16.8 µM) | 1 | – | – | – | – |
| CC[C@H]1OC(=O)[C@H](C)[C@@H](OC(=O)Cc2ccccn2)[C@H](C)[C@@H](O[C@@H]2O[C@H](C)C[C@H](N(C)C)[C@H]2O)[C@](C)(OC(=O)CCNCCC#Cc2ccc3c(c2)c(=O)c(C(N)=O)cn3C2CC2)C[C@@H](C)CN(C)[C@H](C)[C@H]2OC(=O)O[C@@]21C | 0.5 µg/mL | 1 µg/mL (≈ 0.921 µM) | 2 | 4 µg/mL | 8 µg/mL (≈ 7.37 µM) | 2 | 64 µg/mL | 128 µg/mL | – | 64 µg/mL | > 256 µg/mL | >4 | 128 µg/mL | 64 µg/mL | 128 µg/mL (≈ 118 µM) | 2 | > 256 µg/mL | 16 µg/mL | 64 µg/mL (≈ 59 µM) | 4 |
| CC[C@H]1OC(=O)[C@H](C)[C@@H](OC(=O)Cc2ccccn2)[C@H](C)[C@@H](O[C@@H]2O[C@H](C)C[C@H](N(C)C)[C@H]2O)[C@](C)(OC(=O)CCNCCC#Cc2ccc3c(c2)c(=O)c(C(=O)O)cn3C2CC2)C[C@@H](C)CN(C)[C@H](C)[C@H]2OC(=O)O[C@@]21C | 1 µg/mL | 1 µg/mL (≈ 0.921 µM) | 1 | 4 µg/mL | 8 µg/mL (≈ 7.36 µM) | 2 | 64 µg/mL | 64 µg/mL | – | 64 µg/mL | > 256 µg/mL | >4 | > 256 µg/mL | 64 µg/mL | 128 µg/mL (≈ 118 µM) | 2 | > 256 µg/mL | 32 µg/mL | 64 µg/mL (≈ 58.9 µM) | 2 |
